Measured values from article PMC7223318 (Drug Delivery and Translational Research, 2020).
No end group written: not given here.

Test system: ARPE-19 cells
Assay: Cellular uptake of FITC-labelled peptides, confocal microscopy
Assay type: in vitro ADME, human
Conditions: 1 h, 37 °C, confocal microscopy (Fig. 2)
Outline: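 ARPE-19 cells (DMEM/F-12 GlutaMAX, 10% FBS, 1% AA) were seeded at 2 × 10^5 cells/ml in chamber slides and grown two nights. FITC-labelled peptides were applied for 1 h at 37 °C, 5% CO2, in culture medium or in hypoxic HAIR solution (K-gluconate/Na-gluconate/NMDG-based, bicarbonate). Cells were then PBS-washed, fixed in 4% formaldehyde, DAPI-counterstained and imaged by confocal microscopy.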

cellular uptake in hypoxic ARPE-19 cells (HAIR solution (hypoxia), FITC-labelled Gap19 100 μM or XG19 5 μM): undetectable
cellular uptake in normal ARPE-19 cells (normal culture medium, FITC-labelled Gap19 100 μM): undetectable
Sequence: KQIEIKKFK [Gap19]
